RGS4 inh: inhibitors of human RGS4. HEK293 M3R/RGS4 inducible, Fluo-4 calcium flux; stronger effect = higher value; triggered by carbachol at its EC20. B-score at 10 µM. hit rate 0.45% among 310,000. AID 463165;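 active = B-score, a plate-corrected calcium signal, over three deviations above library mean, with baseline fluorescence within five deviations of library mean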;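 also: RGS4 expression induced by doxycycline in cells with stable M3 receptor; B-score is computed from the integrated fluorescence ratio over baseline after carbachol; higher B-score means a larger calcium signal and so more RGS4 inhibition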
Target sequence (P49798 whole entry, looked up): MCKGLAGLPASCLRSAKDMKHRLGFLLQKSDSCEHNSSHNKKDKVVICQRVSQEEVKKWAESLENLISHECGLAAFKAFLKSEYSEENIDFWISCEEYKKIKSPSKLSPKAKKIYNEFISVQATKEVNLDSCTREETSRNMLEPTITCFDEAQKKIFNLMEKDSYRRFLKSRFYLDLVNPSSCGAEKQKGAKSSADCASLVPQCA
MrgX1 agonist: activates human MrgX1 receptor signaling. B-score at 10 µM. hit rate 0.44% among 310,000. MrgX1-HEK293 cells, Fluo-4 calcium fluorescence, agonist mode; stronger effect = higher value;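 active = calcium response B-score plate-corrected fluorescence ratio at least 3 library SD, with starting fluorescence B-score inside 5 SD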
Target sequence (Q96LB2 whole entry, looked up): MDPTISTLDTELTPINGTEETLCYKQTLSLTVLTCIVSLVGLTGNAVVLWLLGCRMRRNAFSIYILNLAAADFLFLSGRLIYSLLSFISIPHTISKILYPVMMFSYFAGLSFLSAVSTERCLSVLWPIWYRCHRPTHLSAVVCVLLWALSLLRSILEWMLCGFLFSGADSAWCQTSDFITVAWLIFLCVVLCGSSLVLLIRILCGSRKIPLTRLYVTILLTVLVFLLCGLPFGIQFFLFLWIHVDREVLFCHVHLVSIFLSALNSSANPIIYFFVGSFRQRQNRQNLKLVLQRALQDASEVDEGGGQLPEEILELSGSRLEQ
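Test system: Stable human MrgX1 HEK293 cell line | Schedule: Overnight plating before 1 h dye loading | Read-out basis: Baseline-normalised fluorescence change ratio, B-scored | Detection: Kinetic calcium dye fluorescence, Fluo-4 NW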
RGS4 act: RGS4 potentiation or activation. B-score at 10 µM. hit rate 0.92% among 310,000. HEK293 M3R/inducible RGS4, carbachol calcium flux Fluo4; stronger effect = lower value;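 active = B-score of the integrated calcium signal more than 4 SD below the library mean, with starting fluorescence not abnormally high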;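 also: negative B-score means reduced calcium response which marks RGS4 activation or potentiation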
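Material: Inducible-RGS4 HEK293 cells carrying M3 receptor; also added: carbachol at ECmax as muscarinic agonist stimulus; incubation: compound preincubation 20 min at room temperature before agonist; signal: Fluo4-AM (2 µM) calcium-flux fluorescence, kinetic read; measure: integrated calcium ratio converted to B score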
MrgX1 allo act: human MrgX1 positive allosteric modulation, primary screen; Q96LB2; MrgX1-HEK293, Fluo-4 calcium flux, FDSS; stronger effect = higher value; B-score at 10 µM; hit rate 0.63% among 310,000; AID 588675;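 active = plate-corrected calcium response at least 3 library SD above typical, normal starting fluorescence, not activating the receptor alone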;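 also: compound read alongside a low EC10 to EC30 dose of BAM8-22 agonist; peak minus trough fluorescence over baseline measured at the second addition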
MrgX1 antag: blocks BAM8-22 activation of human MrgX1 receptor; Q96LB2; AID 588676; MRGX1-HEK293 calcium flux, Fluo-4, BAM8-22 antagonism; stronger effect = lower value; hit rate 1.3% among 310,000; B-score at 10 µM;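 active = calcium-response B-score plate-corrected more than 3 library SD below zero, starting fluorescence within 5 deviations, no agonist response on first addition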;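 also: peak minus trough fluorescence over baseline after final BAM8-22 challenge near maximal dose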
RGS4 inh valid: RGS4 inhibitor validation | hit rate 65% among 1,700 | shares compounds with RGS4 inh | calcium response, % at 10 µM | HEK293 M3R/RGS4, carbachol calcium Fluo-4 fluorescence; carbachol added at its EC20; 0 = buffer wells, 100 = carbachol control;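 active = duplicate-averaged calcium response above the buffer-only control mean plus 5 SD of those controls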;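 also: integrated fluorescence ratio F max minus min over baseline F0; higher response in RGS4-induced cells means RGS4 inhibition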
RGS4 uninduced: counter-screen for RGS4 inhibitors: effect in non-induced cells | shares compounds with RGS4 inh | HEK293 M3R non-induced, carbachol calcium Fluo-4; submaximal (EC20) carbachol stimulus; buffer wells 0%, carbachol control wells 100% | AID 493000 | hit rate 20% among 1,900 | activity (percent), % at 10 µM; call rule not given here;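 also: RGS4 induction absent so cells express M3R without RGS4; higher means more calcium signal and flags a non-specific hit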
RGS4 inh ctr2: signal in non-induced cells without carbachol, RGS4 inhibitor counter-screen. shares compounds with RGS4 inh. HEK293 M3R/RGS4 non-induced, Fluo-4 calcium, no carbachol; normalised: buffer wells 0%, carbachol wells 100%. calcium response (agonist-mode artifact), % at 10 µM. hit rate 22% among 1,900;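 active = duplicate-averaged calcium rise in uninduced cells above buffer wells' mean plus 5 SD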
MrgX1 ag reconf: reconfirmed activator of human MrgX1 receptor signaling | shares compounds with MrgX1 agonist | MrgX1-HEK293, Fluo-4 calcium fluorescence, FDSS | activation, % at 10 µM | hit rate 78% among 600 | AID 602412;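 active = calcium signal rise, corrected for plate position, at least 3 library SD high, with starting brightness within 5 such deviations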
HEK293 Ca flux: activity in parental HEK293 cells lacking MrgX1 | fluorescence ratio F(max-min)/F0 at 10 µM | Fluo-4 calcium fluorescence, FDSS | AID 624111 | hit rate 2% among 4,000 | shares compounds with MrgX1 antag;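 active = duplicate-averaged calcium fluorescence ratio at least three times the standard deviation of buffer wells, a nonspecific response in parental cells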
HEK293 Ca counter: activity in parental HEK293 cells without MrgX1; parental HEK293 calcium flux, Fluo-4 fluorescence ratio; stronger effect = higher value; shares compounds with MrgX1 antag; fluorescence ratio F(max-min)/F0 at 10 µM; AID 624114; hit rate 0.4% among 4,000;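 active = calcium fluorescence ratio, averaged over duplicates, at least 3 SD of the buffer-well ratio, meaning a nonspecific response in receptor-free cells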;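 also: untransfected parental HEK293 lacking MrgX1 used as counterscreen for MrgX1 allosteric activators; fluorescence change taken during the second addition on a kinetic imager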
HEK293 Ca cntr2: activity in parental HEK293 cells lacking MrgX1 receptor; fluorescence ratio F(max-min)/F0 at 10 µM; hit rate 8.7% among 4,000; Fluo-4 calcium fluorescence (FDSS); stronger effect = higher value; shares compounds with MrgX1 antag;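 active = calcium fluorescence ratio at least three times the spread of buffer wells, meaning a non-specific response in parental cells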
Numbers stand for hits. Compounds with a hit are over-represented: about 3.5% of the library has one in this group of screens.

Results for CC(C)(C)c1ccc(O)c(N=Cc2c(O)ccc3ccccc23)c1 ?
RGS4 inh: inactive; MrgX1 agonist: 56; RGS4 act: inactive; MrgX1 allo act: inactive; MrgX1 antag: inactive; MrgX1 ag reconf: 115%; HEK293 Ca flux: inactive; HEK293 Ca counter: inactive; HEK293 Ca cntr2: 46

How did CC(C)CCn1c(=O)c(C(=O)Nc2ccccc2S(N)(=O)=O)c(O)c2ccccc21 do in these assays?
RGS4 inh: inactive; MrgX1 agonist: inactive; RGS4 act: inactive; MrgX1 allo act: inactive; MrgX1 antag: inactive

Results for Cn1c(O)c(C=NC2CCN(Cc3ccccc3)CC2)c(=O)[nH]c1=O ?
RGS4 inh: inactive; MrgX1 agonist: inactive; RGS4 act: inactive; MrgX1 allo act: inactive; MrgX1 antag: inactive

Results for CC1(C)CSC(=NCc2ccccc2)N1 ?
RGS4 inh: inactive; MrgX1 agonist: 164; RGS4 act: inactive; MrgX1 allo act: inactive; MrgX1 antag: inactive; MrgX1 ag reconf: 677%; HEK293 Ca flux: inactive; HEK293 Ca counter: inactive; HEK293 Ca cntr2: 129

Results for CN1CCN(c2ccc3c(c2)S(=O)(=O)c2ccccc2C3=O)CC1 ?
RGS4 inh: inactive; MrgX1 agonist: 28; RGS4 act: inactive; MrgX1 allo act: inactive; MrgX1 antag: inactive; MrgX1 ag reconf: inactive; HEK293 Ca flux: inactive; HEK293 Ca counter: inactive; HEK293 Ca cntr2: 51

Results for Cc1ccc(/C=C2/Sc3ccc(C(=O)N4CCC5(CC4)OCCO5)cc3NC2=O)cc1 ?
RGS4 inh: inactive; MrgX1 agonist: inactive; RGS4 act: inactive; MrgX1 allo act: inactive; MrgX1 antag: inactive

What do the screens show for `CNc1ccc2oc(C[C@H]3O[C@@]4(CC[C@H]3C)O[C@H]([C@H](C)C(=O)c3ccc[nH]3)[C@H](C)C[C@H]4C)nc2c1C(=O)O`?
RGS4 inh: inactive; MrgX1 agonist: 160; RGS4 act: inactive; MrgX1 allo act: inactive; MrgX1 antag: inactive; MrgX1 ag reconf: 823%; HEK293 Ca flux: inactive; HEK293 Ca counter: inactive; HEK293 Ca cntr2: 158

Results for COc1cccc(OCC(=O)N2CCN(C)CC2)c1 ?
RGS4 inh: inactive; MrgX1 agonist: inactive; RGS4 act: inactive; MrgX1 allo act: inactive; MrgX1 antag: inactive

What do the screens show for `CC1CN(c2ccc([N+](=O)[O-])c3cccnc23)CC(C)N1` (stereo unspecified)?
RGS4 inh: 5.8; MrgX1 agonist: inactive; RGS4 act: inactive; MrgX1 allo act: inactive; MrgX1 antag: inactive; RGS4 inh valid: inactive; RGS4 uninduced: inactive; RGS4 inh ctr2: inactive

Results for Cc1c(C=C2C(=O)N(C)C(=S)N(C)C2=O)c2ccccc2n1CC(=O)NCC1CCCO1 (stereo unspecified) ?
RGS4 inh: 5.1; MrgX1 agonist: inactive; RGS4 act: inactive; MrgX1 allo act: inactive; MrgX1 antag: inactive; RGS4 inh valid: 54%; RGS4 uninduced: inactive; RGS4 inh ctr2: 24%

What do the screens show for `Cc1c(C=O)c2ccccc2n1Cc1ccc([N+](=O)[O-])cc1`?
RGS4 inh: inactive; MrgX1 agonist: inactive; RGS4 act: inactive; MrgX1 allo act: inactive; MrgX1 antag: -5.3

Results for Cc1cc(OCC(=O)O)c2c3c(c(=O)oc2c1)CCCC3 ?
RGS4 inh: inactive; MrgX1 agonist: inactive; RGS4 act: inactive; MrgX1 allo act: inactive; MrgX1 antag: inactive

What do the screens show for `C[C@](N)(CCP(=O)(O)O)C(=O)O`?
MrgX1 agonist: inactive; MrgX1 allo act: inactive; MrgX1 antag: inactive

How did COc1ccc(CN2CCCC(C(=O)c3cccc(Cl)c3)C2)cc1 (stereo unspecified) do in these assays?
RGS4 inh: inactive; MrgX1 agonist: inactive; RGS4 act: inactive; MrgX1 allo act: inactive; MrgX1 antag: inactive

Results for CCOC(=O)C1(CCc2ccccc2)CCN(CC(O)CO)CC1 (stereo unspecified) ?
RGS4 inh: inactive; MrgX1 agonist: inactive; RGS4 act: inactive; MrgX1 allo act: inactive; MrgX1 antag: inactive

How did COc1ccc(NP(=O)(Oc2ccc(Cl)cc2)Oc2ccc(Cl)cc2)cc1OC do in these assays?
RGS4 inh: 12; MrgX1 agonist: inactive; RGS4 act: inactive; MrgX1 allo act: inactive; MrgX1 antag: inactive; RGS4 inh valid: 42%; RGS4 uninduced: inactive; RGS4 inh ctr2: inactive

What do the screens show for `O=c1[nH]c(=O)n(C2CCCCC2)c(O)c1/C=C/C=Nc1ccccc1`?
RGS4 inh: inactive; MrgX1 agonist: inactive; RGS4 act: inactive; MrgX1 allo act: inactive; MrgX1 antag: -5.05

What do the screens show for `COc1cc(/C=C/[N+](=O)[O-])ccc1O`?
RGS4 inh: 26; MrgX1 agonist: inactive; RGS4 act: inactive; MrgX1 allo act: inactive; MrgX1 antag: inactive; RGS4 inh valid: 60%; RGS4 uninduced: 74%; RGS4 inh ctr2: inactive

What do the screens show for `Cc1ccc(CC(=O)N2CCN(C)CC2)cc1`?
RGS4 inh: inactive; MrgX1 agonist: inactive; RGS4 act: inactive; MrgX1 allo act: inactive; MrgX1 antag: inactive

Results for C=C(C)[C@@H]1C2C(=O)O[C@H]1[C@H]1OC(=O)[C@@]34OC3C[C@]2(O)[C@@]14C (stereo partly specified) ?
MrgX1 agonist: inactive; MrgX1 allo act: inactive; MrgX1 antag: -6.4

What do the screens show for `O=[N+]([O-])c1ccc(NC2CCCC2)c2ccncc12`?
RGS4 inh: inactive; MrgX1 agonist: inactive; RGS4 act: inactive; MrgX1 allo act: inactive; MrgX1 antag: inactive

High-throughput results: PubChem BioAssay, Johns Hopkins Ion Channel Center
